According to ChEMBL document CHEMBL3526139, “Clinical pharmacokinetics, metabolism, and drug-drug interaction of carfilzomib” (Drug Metab Dispos, 2013):

Experiments:
CYP3A [1] = target: T1, CYP3A (Homo sapiens, UniProt P08684+P20815+P24462+Q9HB55); assay: Inhibition of CYP3A in human liver microsomes assessed as substrate metabolite formation using midazolam as substrate measured after 5 mins by LC-MS/MS analysis; type: ADME; details: probe midazolam
Method in brief: (§1)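 Pooled HLM from 16 donors were incubated at 37°C in duplicate with carfilzomib 0.01–10 µM and probe substrate at about its Km. Substrates were phenacetin, amodiaquine, diclofenac, S-mephenytoin, dextromethorphan, testosterone and midazolam. Protein was 0.1 mg/mL, or 0.05 mg/mL with midazolam. Reactions ran 5 min without preincubation, then were quenched with acetonitrile. Metabolites were measured by LC-MS/MS relative to 0.5% acetonitrile controls.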

[2] = Plasma protein binding in iv dosed human multiple myeloma patient at 15 mg/m'2 in first cycle and escalated to 20 mg/m'2 thereafter administered on days 1, 2, 8, 9, 15 and 16 of 28-day cycle over 2 to 10 mins by LC-MS/MS analysis; type: ADME, organism-based; details: read-out: PPB (converted)
Method in brief: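 Plasma taken at end of administration and 5 min after, on Days 1 and 15 of Cycle 1 and Day 15 of Cycle 2, was dialyzed 6 h at 37°C against pH 7.4 sodium phosphate buffer by rapid equilibrium dialysis. Samples were matrix-matched, extracted by acetonitrile precipitation and quantified by LC-MS/MS.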

Plasma [3] = assay: Drug metabolism in plasma of iv dosed human patient with relapsed and refractory hematological malignancies assessed as morpholino-hPhe-Leu metabolite formation administered on days 1, 2, 8, 9, 15 and 16 of 28-day cycle over 2 to 10 mins by LC-MS/MS analysis; type: ADME, organism-based; details: in vivo
CYP1A2 = assay: Decrease in CYP1A2 gene expression in human hepatocytes at 2.5 uM after 3 days by qPCR analysis; type: ADME, cell-based, Hepatocyte
Method in brief: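 Hepatocytes were treated 3 days with carfilzomib (0.1–2.5 µM) or 0.08% DMSO, renewed daily. CYP3A mRNA was measured in 3 donors and CYP1A2 mRNA in one additional donor, both by qPCR. Values are triplicate means relative to DMSO.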

Cytochrome P450 2D6 = Cytochrome P450 2D6 (Homo sapiens, UniProt P10635); assay: Inhibition of CYP2D6 in human liver microsomes using dextromethorphan as substrate after 5 mins by LC-MS/MS analysis; type: ADME; method in brief: as §1
Chain of Cytochrome P450 2D6 (P10635 whole entry): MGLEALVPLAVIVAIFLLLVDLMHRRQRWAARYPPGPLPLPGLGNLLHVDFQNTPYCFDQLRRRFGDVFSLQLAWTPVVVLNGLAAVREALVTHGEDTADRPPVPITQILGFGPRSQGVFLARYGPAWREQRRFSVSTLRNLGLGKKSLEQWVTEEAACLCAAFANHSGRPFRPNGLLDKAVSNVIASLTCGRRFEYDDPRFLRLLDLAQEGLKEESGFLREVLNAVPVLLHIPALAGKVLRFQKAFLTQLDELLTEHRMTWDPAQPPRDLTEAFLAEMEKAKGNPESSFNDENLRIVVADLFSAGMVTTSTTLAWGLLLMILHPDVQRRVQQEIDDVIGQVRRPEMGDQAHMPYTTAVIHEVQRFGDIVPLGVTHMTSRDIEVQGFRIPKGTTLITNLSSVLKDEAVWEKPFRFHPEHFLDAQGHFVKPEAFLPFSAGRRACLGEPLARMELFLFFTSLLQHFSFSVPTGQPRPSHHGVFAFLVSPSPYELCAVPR

CYP3A [4] = target: T1, CYP3A; assay: Time-dependent inhibition of CYP3A in human liver microsomes assessed as midazolam 1'-hydroxylation using midazolam as substrate by LC-MS/MS analysis; type: ADME; details: probe midazolam (1'-hydroxylation)
Method in brief: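 Pooled HLM (16 donors, mixed sex), 37°C, duplicate. IC50: carfilzomib 0.01–10 µM preincubated 30 min, then midazolam near Km (3.8 µM) at 0.05 mg/mL protein, 5 min, LC-MS/MS, relative to 0.5% acetonitrile control. KI/kinact: 0–8 µM preincubated 0–30 min with 1.25 mg/mL HLM plus NADPH-generating system, diluted 25-fold, midazolam 40 µM for 5 min.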

Cytochrome P450 1A2 = target: T2, Cytochrome P450 1A2 (Homo sapiens, UniProt P05177); assay: Decrease in CYP1A2 activity in human hepatocytes assessed as acetaminophenol formation using phenacetin as substrate at 2.5 uM incubated for 3 days prior to substrate challenge for 60 mins by LC-MS/MS analysis; type: ADME, cell-based, Hepatocyte; details: 1 h
T2 sequence (P05177 whole entry): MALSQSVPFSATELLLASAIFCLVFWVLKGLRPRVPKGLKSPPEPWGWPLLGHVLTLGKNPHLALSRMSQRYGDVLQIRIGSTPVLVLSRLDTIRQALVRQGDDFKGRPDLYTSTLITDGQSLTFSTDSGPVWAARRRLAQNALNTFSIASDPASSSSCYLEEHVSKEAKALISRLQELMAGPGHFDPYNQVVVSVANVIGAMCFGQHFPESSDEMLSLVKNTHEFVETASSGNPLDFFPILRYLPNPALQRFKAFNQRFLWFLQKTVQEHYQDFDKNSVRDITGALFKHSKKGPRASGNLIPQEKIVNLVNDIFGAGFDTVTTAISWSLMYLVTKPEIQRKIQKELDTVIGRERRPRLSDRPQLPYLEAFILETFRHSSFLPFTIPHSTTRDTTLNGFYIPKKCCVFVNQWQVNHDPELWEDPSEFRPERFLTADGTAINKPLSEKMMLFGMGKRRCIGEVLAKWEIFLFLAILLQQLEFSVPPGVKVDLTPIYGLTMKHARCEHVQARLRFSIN
Method in brief: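 Hepatocytes from 3 donors were plated on collagen I and cultured 2 days, then treated 3 days with carfilzomib (0.1–2.5 µM), 0.08% DMSO, rifampicin 20 µM or β-naphthoflavone 20 µM, renewed daily. Cells were then incubated in serum-free medium in triplicate with testosterone 200 µM (CYP3A, 30 min, 6β-hydroxytestosterone) or phenacetin 100 µM (CYP1A2, 60 min, acetaminophenol). Products were measured by LC-MS/MS and expressed relative to DMSO.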

Plasma [5] = assay: Drug metabolism in plasma of human multiple myeloma patient assessed as morpholino-hPhe-Leu-Phe-Leu-diol metabolite formation at 15 mg/m'2, iv administered as single dose measured within first 30 mins after end of drug infusion by LC-MS/MS analysis; type: ADME, organism-based; details: in vivo, 0.5 h
Method in brief: (§2)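 Patients with multiple myeloma received a single 15 mg/m2 carfilzomib dose. Plasma was sampled pre-dose, at end of infusion, at 5, 15, 30 min and at 1, 1.5, 2, 4, 6, 24 h. Samples were protein-precipitated and analyzed by LC-MS/MS (metabolites 0.500–500 ng/mL) with deuterated internal standards.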

Plasma [6] = assay: Drug metabolism in plasma of human multiple myeloma patient assessed as morpholino-hPhe-Leu metabolite formation at 15 mg/m'2, iv administered as single dose measured within first 30 mins after end of drug infusion by LC-MS/MS analysis; type: ADME, organism-based; details: in vivo, 0.5 h; method in brief: as §2
Cytochrome P450 3A = Cytochrome P450 3A (Homo sapiens, UniProt P08684+P20815+Q9HB55+P24462); assay: Drug metabolism in pooled human hepatocytes assessed as disapperance rate at 1 uM by LC-MS/MS analysis in presence of 10 uM CYP3A inhibitor ketoconazole; type: ADME, cell-based, Hepatocyte
Method in brief: (§3)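 Pooled human hepatocytes in suspension (~0.5 x 10^6 viable cells/mL) were incubated with 1 µM carfilzomib at 37°C under 5% CO2, with or without isoform-selective CYP chemical inhibitors. Reactions were quenched with acetonitrile at 0, 15, 30, 60 and 120 min. Carfilzomib was quantified by non-validated LC-MS/MS after protein precipitation.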

Cytochrome P450 2C19 = Cytochrome P450 2C19 (Homo sapiens, UniProt P33261); assay: Drug metabolism in pooled human hepatocytes assessed as disapperance rate at 1 uM by LC-MS/MS analysis in presence of 10 uM CYP2C19 inhibitor (+)-N-3-benzylnirvanol; type: ADME, cell-based, Hepatocyte; method in brief: as §3
Chain of Cytochrome P450 2C19 (P33261 whole entry): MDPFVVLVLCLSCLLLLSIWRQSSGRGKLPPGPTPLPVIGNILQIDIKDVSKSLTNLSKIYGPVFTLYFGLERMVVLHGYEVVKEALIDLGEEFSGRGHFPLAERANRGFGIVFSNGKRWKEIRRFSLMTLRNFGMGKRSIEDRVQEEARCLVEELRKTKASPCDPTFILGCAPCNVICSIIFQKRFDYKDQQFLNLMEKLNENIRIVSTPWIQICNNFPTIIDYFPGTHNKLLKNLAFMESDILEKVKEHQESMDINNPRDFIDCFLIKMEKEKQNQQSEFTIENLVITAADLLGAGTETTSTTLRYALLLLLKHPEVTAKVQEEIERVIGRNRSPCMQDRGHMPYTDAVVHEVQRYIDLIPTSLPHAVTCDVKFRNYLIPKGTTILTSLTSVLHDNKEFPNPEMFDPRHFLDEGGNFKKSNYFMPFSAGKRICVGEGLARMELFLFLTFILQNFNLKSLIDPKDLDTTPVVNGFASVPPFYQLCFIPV

IC50 at 5 min (CYP3A [1]): 1.7 µM
fraction unbound [2]: 0.024
Drug metabolism (Plasma [3]): metabolite_detected
inhibition at 72 h, 2.5 µM (CYP1A2): 40%
IC50 (Cytochrome P450 2D6): > 10 µM
Ki (CYP3A [4]): 11 µM
kinact (CYP3A [4]): 0.00167 s⁻¹
inhibition (INH) (Cytochrome P450 1A2): Dose-dependent effect
Drug metabolism (Plasma [5]): metabolite_detected
Drug metabolism (Plasma [6]): metabolite_detected
Drug metabolism (Cytochrome P450 3A): 0.012 min⁻¹
Drug metabolism (Cytochrome P450 2C19): 0.016 min⁻¹
SMILES: CC(C)C[C@H](NC(=O)[C@H](CCc1ccccc1)NC(=O)CN1CCOCC1)C(=O)N[C@@H](Cc1ccccc1)C(=O)N[C@@H](CC(C)C)C(=O)[C@@]1(C)CO1 [CARFILZOMIB]
